Source: ChEMBL document CHEMBL4033781 (J Med Chem, 2018)
Calls of active or inactive are those of the source. The calls are words filed in the database; no cut-off is given here.

Tests used:
Liver [1] = assay: Metabolic stability in human liver S9 fraction assessed as parent compound remaining at 1 uM after 60 mins relative to control; assay type: ADME, tissue-based; details: s9, 1 h
Rattus norvegicus [2] = assay: Inhibition of rat sperm movement at 20 mg/kg administered via oral gavage for 3 days by SYTO staining based microscopic method relative to control; assay type: functional; details: 72 h
Procedure, shortened: (§1)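 Male rats were dosed daily by oral gavage, either at 5, 10 or 20 mg/kg for 3 days, or at 5 mg/kg for 3, 6, 9 or 12 days. Animals were then sacrificed and cauda epididymal sperm collected. Total and progressive motility were measured by CASA and compared with untreated controls. Values are mean ± SEM of three experiments.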

Liver [3] = assay: Metabolic stability in dog liver S9 fraction assessed as parent compound remaining at 1 uM after 60 mins relative to control; assay type: ADME, tissue-based, Canis lupus familiaris; details: s9, 1 h
[4] = target: Na+/K+ ATPase alpha-3/beta-1 (Rattus norvegicus, UniProt P06687+P07340); assay: Inhibition of recombinant rat Na+/K+-ATPase alpha3/beta1 expressed in baculovirus infected insect Sf9 cell membranes using [gamma-32P]ATP as substrate preincubated for 20 mins followed by substrate addition measured after 30 mins by liquid scintillation counting
Procedure, shortened: (§2)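 Rat α/β1 isoforms were expressed in baculovirus-infected Sf9 cells (72 h, 27 °C), washed in 10 mM imidazole-HCl pH 7.5 with 1 mM EGTA, and homogenised. Homogenates were assayed in 120 mM NaCl, 30 mM KCl, 3 mM MgCl₂, 0.2 mM EGTA and 30 mM Tris-HCl pH 7.4. Reactions were started with 2 mM γ[³²P]-ATP (final) and run 30 min at 37 °C. Released ³²Pi was extracted as phosphomolybdate into isobutanol and scintillation counted. IC50 came from single-site dose–response fits.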

[5] = Apparent permeability from basolateral side to apical side in human Caco2 cells assessed as drug recovery at 1 uM after 60 mins by HPLC-MS analysis; assay type: ADME, cell-based; details: caco-2, 1 h
Rattus norvegicus [6] = assay: Inhibition of rat sperm progressive motility at 5 mg/kg administered daily via oral gavage for 3 days by SYTO staining based microscopic method; assay type: functional, organism-based; procedure, shortened: as §1
[7] = Metabolic stability in monkey liver S9 fraction assessed as parent compound remaining at 1 uM after 60 mins relative to control; assay type: ADME, tissue-based, Macaca mulatta; details: rhesus monkey, s9, 1 h
[8] = target: Na+/K+ ATPase alpha-1/beta-1 (Rattus norvegicus, UniProt P06685+P07340); assay: Inhibition of recombinant rat Na+/K+-ATPase alpha1/beta1 expressed in baculovirus infected insect Sf9 cell membranes using [gamma-32P]ATP as substrate preincubated for 20 mins followed by substrate addition measured after 30 mins by liquid scintillation counting
Procedure, shortened: as §2, with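 “counted. Activity was taken as the 1 mM ouabain-sensitive fraction.” for “counted.”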

MCF7 = assay: Antiproliferative activity against human MCF7 cells up to 100 uM after 72 hrs by AlamarBlue assay; assay type: cell-based; details: mcf7, 72 h
[9] = Apparent permeability from basolateral side to apical side in human Caco2 cells at 1 uM after 60 mins by HPLC-MS analysis; assay type: ADME, cell-based; details: caco-2, 1 h
Rattus norvegicus [10] = assay: Inhibition of rat sperm total motility at 5 mg/kg administered daily via oral gavage for 6 to 12 days by SYTO staining based microscopic method relative to control; assay type: functional; procedure, shortened: as §1
Rattus norvegicus [11] = assay: Inhibition of rat sperm total motility at 5 mg/kg administered daily via oral gavage for 3 days by SYTO staining based microscopic method; assay type: functional, organism-based; procedure, shortened: as §1
[12] = Apparent permeability from apical side to basolateral side in human Caco2 cells at 1 uM after 60 mins by HPLC-MS analysis; assay type: ADME, cell-based; details: caco-2, 1 h
Procedure, shortened: (§3)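 Caco-2 monolayers were grown on Transwell filters, with test compound at 1 × 10^-6 M. Apical-to-basolateral flux was run at 37 °C with shaking, at pH 6.5 apical and pH 7.4 basolateral. Donor was sampled over 0–60 min and receiver at 60 min. Compound was quantified by full-scan HPLC-MS. Apparent permeability and percent recovery were derived from two determinations.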

[13] = target: Voltage-gated inwardly rectifying potassium channel KCNH2 (Homo sapiens, UniProt Q12809); assay: Displacement of Tracer Red from human ERG expressed in cell membranes up to 60 uM by fluorescence polarization assay
Procedure, shortened: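 Competitive fluorescence polarization displacement of a fluorescently tagged hERG ligand used membranes from cells stably expressing hERG. Compounds were tested up to 60 μM.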

Liver [14] = assay: Metabolic stability in rat liver S9 fraction assessed as parent compound remaining at 1 uM after 60 mins relative to control; assay type: ADME, tissue-based; details: s9, 1 h
Liver [15] = assay: Metabolic stability in mouse liver S9 fraction assessed as parent compound remaining at 1 uM after 60 mins relative to control; assay type: ADME, tissue-based; details: s9, 1 h
[16] = Apparent permeability from apical side to basolateral side in human Caco2 cells assessed as drug recovery at 1 uM after 60 mins by HPLC-MS analysis; assay type: ADME, cell-based; details: caco-2, 1 h; procedure, shortened: as §3
Rattus norvegicus [17] = assay: Inhibition of rat sperm progressive motility at 5 mg/kg administered daily via oral gavage for 6 to 12 days by SYTO staining based microscopic method relative to control; assay type: functional; procedure, shortened: as §1

Sequence of Voltage-gated inwardly rectifying potassium channel KCNH2 (Q12809 whole entry): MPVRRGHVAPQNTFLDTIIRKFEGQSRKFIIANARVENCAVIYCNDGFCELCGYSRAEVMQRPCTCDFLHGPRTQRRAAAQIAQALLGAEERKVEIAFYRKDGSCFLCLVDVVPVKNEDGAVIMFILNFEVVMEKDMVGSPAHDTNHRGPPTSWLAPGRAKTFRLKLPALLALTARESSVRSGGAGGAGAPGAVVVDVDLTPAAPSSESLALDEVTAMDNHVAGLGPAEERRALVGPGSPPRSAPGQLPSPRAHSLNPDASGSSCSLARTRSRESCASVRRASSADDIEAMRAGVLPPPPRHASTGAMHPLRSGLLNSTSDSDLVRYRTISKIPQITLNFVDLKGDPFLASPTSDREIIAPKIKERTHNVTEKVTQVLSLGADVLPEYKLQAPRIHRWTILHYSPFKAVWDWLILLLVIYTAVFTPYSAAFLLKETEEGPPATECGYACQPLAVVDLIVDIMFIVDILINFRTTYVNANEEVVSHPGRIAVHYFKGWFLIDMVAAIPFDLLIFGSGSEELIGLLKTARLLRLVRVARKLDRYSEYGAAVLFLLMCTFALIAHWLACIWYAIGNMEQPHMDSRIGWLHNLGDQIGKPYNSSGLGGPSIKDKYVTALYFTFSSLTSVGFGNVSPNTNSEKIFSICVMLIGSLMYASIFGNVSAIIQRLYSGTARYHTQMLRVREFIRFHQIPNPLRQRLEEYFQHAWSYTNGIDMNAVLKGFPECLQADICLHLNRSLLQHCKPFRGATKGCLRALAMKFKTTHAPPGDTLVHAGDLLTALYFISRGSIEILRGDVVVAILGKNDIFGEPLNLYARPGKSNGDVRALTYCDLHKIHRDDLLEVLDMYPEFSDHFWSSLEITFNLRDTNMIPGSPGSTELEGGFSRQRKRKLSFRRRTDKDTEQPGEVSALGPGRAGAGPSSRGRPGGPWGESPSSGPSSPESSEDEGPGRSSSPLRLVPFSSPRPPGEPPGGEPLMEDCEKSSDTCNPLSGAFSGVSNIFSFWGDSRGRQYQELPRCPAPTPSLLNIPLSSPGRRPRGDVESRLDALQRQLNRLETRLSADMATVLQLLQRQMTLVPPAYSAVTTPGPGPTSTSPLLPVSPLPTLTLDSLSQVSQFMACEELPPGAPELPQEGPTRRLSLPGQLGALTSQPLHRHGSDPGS

Compound `C[C@]12C[C@@H](O)[C@H]3[C@@H](CC[C@]4(O)C[C@@H](O)C[C@@H](O)[C@]34CO)[C@@]1(O)CC[C@@H]2c1cn(Cc2ccccc2)nn1` has a Stability (Liver [1]) of 107%, an inhibition in vivo at 20 mg/kg (Rattus norvegicus [2]) of 50% and a Stability (Liver [3]) of 99%. The IC50 [4] was > 100 µM, the Drug recovery [5] was 98% and the inhibition (Rattus norvegicus [6]) was “Active”. The Stability [7] was 89%, the IC50 [8] was > 100 µM and the Activity (MCF7) was “Non-Toxic”. The Papp [9] was 0.3 ×10⁻⁶ cm/s, the inhibition in vivo at 5 mg/kg (Rattus norvegicus [10]) was 40% and the inhibition (Rattus norvegicus [11]) was “Active”. For the same compound, the Papp [12] was < 0.2 ×10⁻⁶ cm/s, the “inhibition (INH)” value [13] was “Not Active” and the Stability (Liver [14]) was 95%. The Stability (Liver [15]) was 76%, the Drug recovery [16] was 94% and the inhibition in vivo at 5 mg/kg (Rattus norvegicus [17]) was 50%.
